zVAD death inh = L929 zVAD cell death inhibition; viability rescue, % at 10 µM; 220,000 tested, 0.38% active; L929 zVAD necroptosis rescue, ATP luminescence, 24 h; with zVAD 60 µM;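 active = activation, scaled between plate controls, above about 75%, limit read from the data; inactive = activation under that limit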;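 note: 0% = zVAD with DMSO and 100% = DMSO alone without zVAD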
TNF necrop inh = blocks TNF-alpha induced death of Jurkat FADD-/- cells; Jurkat FADD-/- TNF necroptosis rescue, ATP luminescence, 24 h; 0 = TNF only, 100 = no-TNF cells; activation (protection from cell death), % at 10 µM; 220,000 tested, 0.068% active; AID 463075;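 active = activation, meaning protection from cell death, of at least 50% relative to plate controls; inactive = activation below 50%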;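 note: necroptosis triggered by 40 ng/mL TNF-alpha added together with compound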
p97 ATPase inh = inhibitors of human p97 ATPase; inhibition, % at 8 µM; recombinant p97 ATPase, Kinase-Glo ATP luminescence, 3 h; P55072; 220,000 tested, 0.42% active; in the data active = inhibition above about 15%;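 note: 0% = DMSO vehicle and 100% = wells lacking enzyme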
Target sequence (P55072 whole entry, looked up): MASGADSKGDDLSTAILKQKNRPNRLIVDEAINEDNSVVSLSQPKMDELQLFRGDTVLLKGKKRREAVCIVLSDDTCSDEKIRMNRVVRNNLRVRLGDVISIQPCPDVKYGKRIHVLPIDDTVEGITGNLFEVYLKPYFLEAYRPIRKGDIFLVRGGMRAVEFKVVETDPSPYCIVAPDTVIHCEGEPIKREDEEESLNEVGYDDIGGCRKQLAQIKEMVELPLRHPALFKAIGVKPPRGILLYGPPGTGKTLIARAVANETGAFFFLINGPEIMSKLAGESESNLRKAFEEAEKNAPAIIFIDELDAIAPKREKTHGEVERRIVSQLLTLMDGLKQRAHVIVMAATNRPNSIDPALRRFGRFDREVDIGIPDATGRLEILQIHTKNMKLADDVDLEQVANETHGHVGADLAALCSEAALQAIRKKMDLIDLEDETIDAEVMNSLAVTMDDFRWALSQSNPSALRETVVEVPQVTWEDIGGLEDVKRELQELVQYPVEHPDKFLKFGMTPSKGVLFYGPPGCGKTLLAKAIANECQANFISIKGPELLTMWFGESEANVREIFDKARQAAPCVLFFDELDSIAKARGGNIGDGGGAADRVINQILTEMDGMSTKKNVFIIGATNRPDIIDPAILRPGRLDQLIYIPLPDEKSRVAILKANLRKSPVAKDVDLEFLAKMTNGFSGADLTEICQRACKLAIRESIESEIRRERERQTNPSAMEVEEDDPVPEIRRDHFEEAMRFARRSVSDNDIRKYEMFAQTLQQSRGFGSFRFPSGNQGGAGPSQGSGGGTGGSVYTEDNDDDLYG
Wee1 stabilizer = inhibitors of human Wee1 degradation. P30291. HeLa Luc-Wee1K328M stability, luciferase luminescence; 100% = proteasome inhibitor MG132 effect. reporter increase, % at 5 µM. 220,000 tested, 1.2% active;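 active = activation above the mean of all tested compounds plus 3 SD, set per screening run, cut at about 8.8% in these data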;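 note: cells exposed to compound for 20 h before luminescence read; 0% = DMSO alone and 100% = MG132 at 30 µM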
RBBP9 inhibitor = human RBBP9 hydrolase inhibition | O75884 | recombinant RBBP9, FP-Rh probe fluorescence polarization | inhibition, % at 7.94 µM | 220,000 tested, 0.2% active;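 active = inhibition above the campaign mean of all tested compounds plus 3 SD, cut at about 14% in these data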;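 note: plate controls were DMSO wells with RBBP9 for no effect and wells lacking RBBP9 protein for full effect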
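System: RBBP9 protein / Quantity: 2.5 µM RBBP9 dispensing solution, before mixing / Also added: Serine-hydrolase probe FP-Rh, 375 nM pre-mixing / Dosing: 7.94 µM single dose, 0.794% DMSO / Timing: enzyme-compound preincubation 30 min, then probe labeling 45 min, 25 °C / Signal: FP readout at 525/598 nm / Controls: DMSO-treated enzyme wells and wells lacking RBBP9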
M18AAP inhibitor = blocks P. falciparum M18 aspartyl aminopeptidase; recombinant PfM18AAP, H-Glu-NHMec fluorogenic cleavage; inhibition, % at 7.35 µM; 290,000 tested, 1.2% active; AID 1822;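 active = inhibition above the campaign mean inhibition over all tested compounds plus 3 SD, cut at about 28% in these data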;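 note: 0% = plate median of test compound wells and 100% = 2 mM ZnCl2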
The depositor's hits bear a star; · = not tested or not shown. In the library only some 2.7% were active in any assay of this set; here they are far more common.

SMILES	zVAD death inh	TNF necrop inh	p97 ATPase inh	Wee1 stabilizer	RBBP9 inhibitor	M18AAP inhibitor
CC1(C)CC(=O)C2=C(C1)NC(=S)C(C#N)C21CCCCC1 (centres undefined)	1	1	1	-2	-3	29*
Cc1ccc(N2C(=O)CS/C2=N\C(=S)Nc2ccccc2)cc1	1	1	6	8	-7	-11
CCN(CC)S(=O)(=O)c1ccc(C(=O)N(c2ccc(C)cc2)C2C=CS(=O)(=O)C2)cc1 (centres undefined)	0	1	-1	-2	-1	-1
COc1ccc(CNC(=O)CN2CCC(NC(=O)c3ccccc3C)CC2)cc1	·	·	·	·	·	1
COc1ccc(Br)cc1/C=N/NC(=O)CN1CCN(Cc2ccccc2)CC1	1	0	-4	-2	-9	-16
COc1cccc(-n2nnnc2SCC(=O)Nc2nc3c(s2)CCCC3)c1	0	0	-8	-2	-7	-2
COc1cccc(CNC(=O)c2ccc(C3SCCS3)cc2)c1	·	·	·	·	·	-7
COc1ccccc1N(CC(=O)N/N=C/c1ccc(C(=O)O)cc1)S(=O)(=O)c1ccc(C)cc1	0	1	-4	9.0*	-10	-2
NS(=O)(=O)c1ccc(NC(=O)COC(=O)c2ccc(Cl)cc2[N+](=O)[O-])cc1	0	0	2	11*	-5	4
CCCCOC(=O)Nc1ccc(S(=O)(=O)Nc2cc(C)nc(C)n2)cc1	-1	2	0	0	4	-7
CC1(C)CC(=O)C=C(NCc2cccnc2)C1	2	1	3	9.3*	-7	6
O=C(NNC(=O)c1ccccc1O)c1cccc(Br)c1	·	·	·	·	·	30*
CC(C)c1ccc(/C=C/C(=O)Nc2nncs2)cc1	-1	-6	-4	9.5*	-4	2
Cc1ccc(C)c(C(=O)NC2CC(C)(C)NC(C)(C)C2)c1	0	0	6	-3	-2	-5
COc1ccc(C(=O)NC(=S)N2CC(C)OC(C)C2)cc1OC (centres undefined)	1	2	2	1	-7	1
O=C1C(=O)N(CCCN2CCOCC2)C(c2ccc([N+](=O)[O-])cc2)/C1=C(/O)c1ccc2c(c1)OCO2 (centres undefined)	·	·	·	·	·	31*
CC(=O)Nc1ccc(NC2CCCCC2NS(=O)(=O)c2ccc(Cl)cc2)cc1 (centres undefined)	·	·	·	·	·	10
COc1ccccc1OCCC(=O)OCC(=O)c1[nH]c(C)c(C(C)=O)c1C	4	-4	1	-4	-7	8
CN=c1scc(-c2c[nH]c3ccccc23)n1C	0	1	0	12*	-10	-5
Cc1ccc(C)c(S(=O)(=O)N2CCN(Cc3ccc(O)c4ncccc34)CC2)c1	17	-10	1	9.3*	0	1
COc1cc(CCC(=O)Nc2cc(Cl)ccc2N2CCN(C)CC2)cc(OC)c1OC	0	3	0	9.2*	-2	-8
CC(C)c1ccc(OCc2ccc(C(=O)NN3CCN(C)CC3)o2)cc1	-1	0	-4	0	1	-7
CCn1c(=O)n(CC)c2cc(N3CCCC3)c(NC(=O)c3ccc(C)c([N+](=O)[O-])c3)cc21	·	·	·	·	·	29*
COc1ccc(OC)c(/C=N/NC(=O)CCc2ccc(O)c(O)c2)c1	1	2	7	0	0	31*
CCNC(=S)NNC(=O)c1csc(C)c1	0	0	1	0	-5	28*
SMILES	zVAD death inh	TNF necrop inh	p97 ATPase inh	Wee1 stabilizer	RBBP9 inhibitor	M18AAP inhibitor
CN(C)CCCC(C)(O)C(C)(C)c1ccccc1 (centres undefined)	0	1	15*	0	-4	-4
CC(C)(C)c1ccc(COn2ccnc2)cc1	2	1	-1	1	-7	-2
CCOC(=O)c1c(NC(=O)COc2cccc3c2CCN(C)C3=O)sc2c1CCC2	1	0	0	-1	-7	6
O=C(O)CCC(=O)c1ccc2c(c1)CCCC2	1	0	1	15*	-2	-7
CCOC(=O)c1c(NC(=O)N/N=C/c2ccccc2OCC)sc(C(C)=O)c1C	1	2	-4	0	-7	-9
COc1ccccc1-n1c(CNC(=O)c2cccc([N+](=O)[O-])c2C)n[nH]c1=S	3	1	3	2	-1	23
Nc1nc(N)nc(COc2ccccc2)n1	1	-1	3	9.4*	3	1
CC(C)(C)c1nnc(N/N=C/c2ccccc2O)n(N)c1=O	49	-9	5	8	5	52*

Bioassay records from PubChem.
